Assay: Toxicity liver stage against HepG2, at 10uM
Assay type: cell-based
Design: test concentration 10 uM, cell line HepG2-A16-CD81EGFP
Settings: human, HepG2-A16-CD81EGFP cells; read-out: INHIBITION
Procedure, shortened: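 Uninfected HepG2-A16-CD81EGFP cells, 3 × 10^3 per well, 1536-well, plated on prespotted compound at 10 μM final, parasite-free screening media added to match infected plates; puromycin 10 μM positive, DMSO 0.5% negative; run in parallel with 48 h PbLuc assay at 37 °C, 5% CO2; viability by CellTiter-Glo luminescence, normalized to controls.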

Row | SMILES | cytotoxicity at 10 µM [%]
1 | O=C(c1cnc(-c2cccnc2)nc1)N1CCSCC1 | 0.431
2 | O=C1CC(c2ccncc2)c2c(c(C(=O)O)cn2-c2ccc(F)cc2)N1 (stereo not given) | 10.1
3 | CCC[C@H]1CN(c2nc(CO)cs2)C[C@@H]1NC(=O)C1CCC1 | 6.07
4 | O=S1(=O)C[C@@H]2[C@H](C1)N(Cc1ncc[nH]1)CCN2CCCc1ccccc1 | 0.662
5 | CS(=O)(=O)NC[C@@H]1OC[C@H]2CN(C(=O)c3ccc[nH]3)CC[C@H]21 | 0.253
6 | CC(Cn1cccn1)NCc1cccc(C#N)c1 (stereo not given) | 5.19
7 | Cc1ccc(C)c(C(NC(=O)C(C)(C)C)c2cccnc2)c1 (stereo not given) | -3.7
8 | CC(C)Nc1ncc(-c2csc(NC(=O)C[C@H]3COCCN3)n2)cn1 | -8.69
9 | CC1Cn2c(nc3c2c(=O)[nH]c(=O)n3C)O1 (stereo not given) | 1.26
10 | Cc1nc2c(c(N3CCCOCC3)n1)CCN(c1nccs1)CC2 | 3.08
11 | CCOC(=O)[C@@H]1[C@@H](c2ccccc2)CN2CCN(C(C)=O)C[C@H]12 | 9.28
12 | CC1(C)COCCN1C(=O)CCc1nc(-c2ccncc2)no1 | -6.61
13 | CC(=O)NCCNC(=O)NCc1ccc(Br)cc1Cl | 5.19
14 | O=C(Nc1ccc(I)cc1C(=O)NCCN1CCOCC1)c1ccco1 | 0.512
15 | Cc1nc(-c2ccccc2)nc2c1CCN(Cc1nccn1C)CC2 | -118
16 | CCN(C)c1ncnc2c1CCN(C(=O)c1ccc(C)o1)CC2 | -0.796
17 | COc1ccc(C2CN(c3ncccn3)CCN2C(C)=O)cc1 (stereo not given) | 5.27
18 | CN(CCN1CCOCC1)S(=O)(=O)CC1CCCC1 | 10.2
19 | CS(=O)(=O)Cc1ccccc1NCc1cc(Cl)ccc1Cl | 7.67
20 | O=C(CCc1cn[nH]c1)N1CCC(C2CCN(c3ncccn3)CC2)C1 (stereo not given) | 10.2
21 | Cc1ccc(OCC(O)CN(C)CC(=O)NC(C)C)c(C)c1 (stereo not given) | -7.55
22 | CN(Cc1cccnc1)[C@@H]1CN(c2ncc(F)cn2)[C@@H]2CCCO[C@H]12 | 0.559
23 | Cc1ccc(-c2nc(CN3CCC(N4CCNC4=O)CC3)co2)cc1 | -7.73
24 | O=C(N1CCCC1)C12CC(CN1Cc1nccs1)C2 | -11.5
25 | CN(C)CCC1CN(C(=O)c2cccc3c2OCC3)CCO1 (stereo not given) | 2.13
26 | Cc1c(NC(C)C(C)C)cccc1C(=O)NCc1ccnn1C (stereo not given) | 57.6
27 | C=C(C)CN1CCC(C(=O)c2cc(F)ccc2F)CC1 | -14.1
28 | CCOc1ccc(C#N)cc1NCc1cc(C)on1 | -60.8

Row | SMILES | cytotoxicity at 10 µM [%]
29 | CN(Cc1ccccc1NCc1ncc[nH]1)C(=O)c1cccs1 | -3.21
30 | CC(=O)N1CCC(N2CCOC[C@H]2c2nc(-c3ccc(Cl)s3)c[nH]2)CC1 | 2.29
31 | O=C(O)c1c[nH]c2cc(NS(=O)(=O)c3cc(F)ccc3Cl)ccc12 | -1.43
32 | CC(=O)Nc1nc(CN(C)C2CCCN(c3cccnn3)C2)cs1 (stereo not given) | -11.1
33 | c1nc(CCC2CCCCN2)cc(N2CCCC2)n1 (stereo not given) | -21.6
34 | Cc1noc(C2CCN(C(=O)CCCNc3ncccn3)CC2)n1 | -6.69
35 | CCc1ncc(C(=O)N(C)Cc2cc(-c3ccncc3)no2)cn1 | -13.2
36 | CN(Cc1cc(C(C)(C)C)n[nH]1)Cc1c[nH]nc1-c1ccc(F)cc1 | -4.83
37 | CC(C)Oc1ncccc1CNC(=O)c1ccc(=O)[nH]n1 | -23.8
38 | CN(C)CC1CSCCCN1C(=O)c1ccc(=O)[nH]c1 (stereo not given) | 2.76
39 | c1coc(CN2CCc3onc(Cn4ccnc4)c3C2)c1 | 7.52
40 | CCN(CC)C(=O)Cn1cc(C(=O)NCCCc2scnc2C)nn1 | -7.38
41 | Cc1nc(C2CCN(C(C)C)CC2)sc1Br | -3.02
42 | COCc1cccc(NC(=O)NCCCN(C)S(C)(=O)=O)c1 | -0.561
43 | COc1ccccc1OCCNCc1c(C(C)C)nn(C)c1N(C)C | -12.8
44 | CN(C)S(=O)(=O)N1CCC(C(O)c2ccc(Cl)cc2)CC1 (stereo not given) | -21.4
45 | Cc1cc(CN(C)C(=O)c2ccc(F)cc2F)no1 | -6.47
46 | Cc1nnc2n1CCN(C(=O)c1ccnc(N(C)C)c1)C2 | -16.2
47 | Cc1cc(C)c2nc(C)cc(C(=O)N3CC(O)CO3)c2c1 (stereo not given) | 16.5
48 | CCc1noc(C(C)N2CCOCC2)n1 (stereo not given) | -6.5
49 | Cc1nc(C)n(CC2CCCN(Cc3nnc(-c4ccco4)o3)C2)n1 (stereo not given) | -8.33
50 | Cc1ccc(C#N)c(N2CCCC(c3nccn3Cc3cscn3)C2)n1 (stereo not given) | -1.9
51 | COc1cc(C(=O)N2CCC(O)(CN3CCOCC3)C(C)(C)C2)ccn1 (stereo not given) | -9.61
52 | COCCN(CCC#N)S(=O)(=O)c1cc(F)cc(F)c1 | -3.32
53 | COc1ncccc1C1CC(=O)NCc2nc3ccccn3c21 (stereo not given) | -5.72
54 | FC(F)(F)c1nc(NC2CCCCC2)c2ccccc2n1 | 29.7
55 | CCS(=O)(=O)Nc1ccn(Cc2ccc(F)cc2Cl)n1 | 3.18
